Assay results taken from ChEMBL document CHEMBL4732217, “Design, synthesis, biological evaluation, and docking studies of novel (imidazol-5-yl)pyrimidine-based derivatives as dual BRAF/p38α inhibitors” (Eur J Med Chem, 2021).

Key:
[1] = system: LOX IMVI; assay: cells; assay type: functional, cell-based; details: Homo sapiens, 24 h
[2] = biological target: T1, Serine/threonine-protein kinase B-raf (Homo sapiens, UniProt P15056, V600E); assay: Inhibition of BRAF V600E mutant (unknown origin) using Ser/Thr 03 as substrate after 1 hr in presence of ATP by Z'-LYTE assay
T1 sequence (P15056 2-766 V600E limits assumed): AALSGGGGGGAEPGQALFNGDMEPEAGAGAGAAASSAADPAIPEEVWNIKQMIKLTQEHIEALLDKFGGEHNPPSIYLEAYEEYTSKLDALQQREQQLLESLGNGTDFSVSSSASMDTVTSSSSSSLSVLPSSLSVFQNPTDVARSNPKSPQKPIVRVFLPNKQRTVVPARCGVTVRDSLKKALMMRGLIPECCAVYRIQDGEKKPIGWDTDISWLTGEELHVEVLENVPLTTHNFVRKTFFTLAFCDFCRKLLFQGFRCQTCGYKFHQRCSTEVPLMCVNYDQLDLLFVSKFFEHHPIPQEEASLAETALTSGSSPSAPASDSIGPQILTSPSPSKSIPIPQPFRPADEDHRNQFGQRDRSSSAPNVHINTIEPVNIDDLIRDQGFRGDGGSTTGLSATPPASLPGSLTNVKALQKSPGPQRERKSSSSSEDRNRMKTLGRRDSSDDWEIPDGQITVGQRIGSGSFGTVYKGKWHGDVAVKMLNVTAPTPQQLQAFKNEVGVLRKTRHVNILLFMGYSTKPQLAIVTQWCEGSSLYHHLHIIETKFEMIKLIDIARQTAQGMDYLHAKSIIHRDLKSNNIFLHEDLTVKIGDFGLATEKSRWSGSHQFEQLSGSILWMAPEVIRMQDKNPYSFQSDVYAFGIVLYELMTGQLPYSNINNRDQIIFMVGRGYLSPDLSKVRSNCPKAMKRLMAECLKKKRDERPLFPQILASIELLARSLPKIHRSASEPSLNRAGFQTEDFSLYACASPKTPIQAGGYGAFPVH

[3] = biological target: T2, Mitogen-activated protein kinase 14 (Homo sapiens, UniProt Q16539); assay: Inhibition of p38 alpha (unknown origin) at 10 uM using Ser/Thr 15 as substrate incubated for 1 hr in presence of ATP by Z'-Lyte assay relative to control
T2 sequence (Q16539 whole entry): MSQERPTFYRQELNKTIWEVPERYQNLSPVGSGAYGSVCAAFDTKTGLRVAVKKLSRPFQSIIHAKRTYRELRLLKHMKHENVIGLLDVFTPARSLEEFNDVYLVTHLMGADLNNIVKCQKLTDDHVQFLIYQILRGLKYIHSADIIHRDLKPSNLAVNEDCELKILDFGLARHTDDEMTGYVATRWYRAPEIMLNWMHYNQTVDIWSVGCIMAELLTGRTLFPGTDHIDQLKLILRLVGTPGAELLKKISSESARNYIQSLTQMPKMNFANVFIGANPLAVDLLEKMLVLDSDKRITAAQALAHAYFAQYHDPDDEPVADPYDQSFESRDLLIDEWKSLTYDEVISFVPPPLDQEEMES
Outline: (§1)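 Run by a commercial kinase profiling service at 100 µM ATP. Single-point screening was followed by 5-point titration (1 nM, 10 nM, 100 nM, 1 µM, 10 µM) for IC50.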

[4] = system: Serine/threonine-protein kinase B-raf (Homo sapiens), P15056 [V600E]; assay: Inhibition of BRAF V600E mutant (unknown origin) at 10 uM using Ser/Thr 03 as substrate after 1 hr in presence of ATP by Z'-LYTE assay relative to control
Chain of Serine/threonine-protein kinase B-raf (Homo sapiens), P15056 [V600E] (P15056 whole entry V600E): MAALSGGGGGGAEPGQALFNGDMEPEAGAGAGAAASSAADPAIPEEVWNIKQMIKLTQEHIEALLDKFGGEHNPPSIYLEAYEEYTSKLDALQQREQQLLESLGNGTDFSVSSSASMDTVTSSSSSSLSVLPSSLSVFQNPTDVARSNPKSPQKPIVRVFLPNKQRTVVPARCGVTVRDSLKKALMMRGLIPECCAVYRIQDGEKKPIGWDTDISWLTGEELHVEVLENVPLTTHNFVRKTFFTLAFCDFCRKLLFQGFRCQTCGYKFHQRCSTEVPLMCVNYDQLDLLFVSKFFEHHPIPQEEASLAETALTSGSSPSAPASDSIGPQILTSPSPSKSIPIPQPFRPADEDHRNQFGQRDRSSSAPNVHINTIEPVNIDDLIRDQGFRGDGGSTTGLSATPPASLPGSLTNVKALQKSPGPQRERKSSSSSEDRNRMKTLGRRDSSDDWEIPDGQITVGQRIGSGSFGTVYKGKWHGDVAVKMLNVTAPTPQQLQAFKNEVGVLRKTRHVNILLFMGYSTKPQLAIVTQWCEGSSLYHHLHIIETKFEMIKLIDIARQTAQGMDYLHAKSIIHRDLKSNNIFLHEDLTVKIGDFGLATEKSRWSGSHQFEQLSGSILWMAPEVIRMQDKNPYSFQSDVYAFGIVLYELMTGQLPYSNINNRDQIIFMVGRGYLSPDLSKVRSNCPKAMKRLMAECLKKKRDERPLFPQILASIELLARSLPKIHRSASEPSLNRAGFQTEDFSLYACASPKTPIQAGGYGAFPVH
Outline: as §1

[5] = Inhibition of LPS stimulated TNF-alpha production in mouse RAW264.7 macrophages at 10 uM preincubated for 1 hr followed by LPS stimulation and measured after 24 hrs by EIA relative to control; assay type: functional; details: time 25 hrs
Outline: (§2)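 RAW 264.7 macrophages plated at 2 × 10⁵ cells per well and left overnight. Pretreated 1 h with compound, then stimulated 24 h with lipopolysaccharide. TNF-α in culture supernatant measured by EIA. BAY 11-7082 reference tested at 0.5, 1.0, 5.0 and 10.0 µM. Values are means ± S.D.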

[6] = Inhibition of LPS stimulated TNF-alpha production in mouse RAW264.7 macrophages preincubated for 1 hr followed by LPS stimulation and measured after 24 hrs by EIA; assay type: functional
Outline: as §2

[7] = system: Serine/threonine-protein kinase B-raf (Homo sapiens), P15056 [V600E]; assay: Potency index, ratio of staurosporine IC50 to compound IC50 for inhibition of BRAF V600E mutant (unknown origin)
[8] = Inhibition of LPS stimulated TNF-alpha production in mouse RAW264.7 macrophages at 1 uM preincubated for 1 hr followed by LPS stimulation and measured after 24 hrs by EIA relative to control; assay type: functional; details: time 25 hrs
Outline: as §2

[9] = biological target: T2, Mitogen-activated protein kinase 14; assay: Inhibition of p38 alpha (unknown origin) using Ser/Thr 15 as substrate incubated for 1 hr in presence of ATP by Z'-Lyte assay
[10] = biological target: T2, Mitogen-activated protein kinase 14; assay: Potency index, ratio of PP2 IC50 to compound IC50 for inhibition of P38 alpha (unknown origin)
[11] = system: RAW264.7; assay: Potency index, ratio of BAY 11-7082 IC50 to compound IC50 for inhibition of LPS stimulated TNF-alpha production in mouse RAW264.7 macrophages; assay type: functional
[12] = Selectivity index, ratio of IC50 for human IOSE-80PC cells to IC50 for human LOX IMVI cells
Outline: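 IC50 against IOSE-80PC normal ovarian epithelial cells (MTT, 5-dose) divided by IC50 against LOX-IMVI melanoma cells (MTT, 24 h compound exposure, means of duplicate experiments ± S.D.).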

[13] = Cytotoxicity against human IOSE-80PC cells assessed as reduction in cell viability incubated for 24 hrs by MTT assay; assay type: cell-based, IOSE80pc
Outline: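 Human ovarian epithelial IOSE-80PC cells grown in RPMI 1640 with FBS and penicillin-streptomycin, seeded at 1 × 10⁵/mL, exposed to a range of compound concentrations in 5-dose mode. Viability read by MTT; IC50 derived.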

[14] = biological target: T1, Serine/threonine-protein kinase B-raf; assay: Inhibition of BRAF V600E mutant (unknown origin) preincubated for 20 mins followed by 33P-ATP addition and measured after 2 hrs by HotSpot kinase assay

IC50 [1] | inhibition [3] | inhibition [4] | Structure (SMILES) | other results
2.59 µM | 79.4% | 82.4% | COc1cc(-c2nc(-c3ccccc3)[nH]c2-c2ccnc(NCCCNS(=O)(=O)c3ccc(C)cc3)n2)ccc1F | –
23.7 µM | 30% | 88.3% | COc1cc(-c2nc(-c3ccccc3)[nH]c2-c2ccnc(NCCCNS(=O)(=O)c3ccc(Br)cc3)n2)ccc1Cl | –
6.02 µM | 70.8% | 101% | Cc1ccc(S(=O)(=O)NCCCNc2nccc(-c3[nH]c(-c4ccccc4)nc3-c3ccc(Cl)c(O)c3)n2)cc1 | IC50 [2]: 0.00804 µM
83.1 µM | 72.8% | 79.2% | COc1cc(-c2nc(-c3ccccc3)[nH]c2-c2ccnc(NCCCNS(=O)(=O)c3ccc(Cl)cc3)n2)ccc1F | –
18.6 µM | 50.4% | 88.2% | COc1cc(-c2nc(-c3ccccc3)[nH]c2-c2ccnc(NCCCNS(=O)(=O)c3ccc(C)cc3)n2)ccc1Cl | –
33.9 µM | 73.4% | 81.5% | COc1cc(-c2nc(-c3ccccc3)[nH]c2-c2ccnc(NCCCNS(=O)(=O)c3ccc(Br)cc3)n2)ccc1F | –
3.96 µM | 84.1% | 80.1% | COc1cc(-c2nc(-c3ccccc3)[nH]c2-c2ccnc(NCCCNS(=O)(=O)c3ccc(F)cc3)n2)ccc1F | –
60.9 µM | 52.1% | 85.1% | COc1cc(-c2nc(-c3ccccc3)[nH]c2-c2ccnc(NCCCNS(=O)(=O)c3ccc(Cl)cc3)n2)ccc1Cl | –
1.8 µM | 54.6% | 91.1% | COc1ccc(S(=O)(=O)NCCCNc2nccc(-c3[nH]c(-c4ccccc4)nc3-c3ccc(Cl)c(OC)c3)n2)cc1 | –
4.53 µM | 62.1% | 81% | COc1cc(-c2nc(-c3ccccc3)[nH]c2-c2ccnc(NCCCNS(=O)(=O)c3ccc(F)cc3)n2)ccc1Cl | –
6.13 µM | 88.5% | 89.1% | COc1ccc(S(=O)(=O)NCCCNc2nccc(-c3[nH]c(-c4ccccc4)nc3-c3ccc(F)c(OC)c3)n2)cc1 | –
15.5 µM | 73.7% | 97.3% | O=S(=O)(NCCCNc1nccc(-c2[nH]c(-c3ccccc3)nc2-c2ccc(Cl)c(O)c2)n1)c1ccc(Br)cc1 | IC50 [2]: 0.0218 µM
26.3 µM | 87.8% | 101% | Cc1ccc(S(=O)(=O)NCCCNc2nccc(-c3[nH]c(-c4ccccc4)nc3-c3ccc(F)c(O)c3)n2)cc1 | IC50 [2]: 0.00868 µM; IC50 [9]: 0.2 µM

More lines, now with the values behind:

Structure (SMILES) | IC50 [1] | inhibition [3] | inhibition [4] | other results
O=S(=O)(NCCCNc1nccc(-c2[nH]c(-c3ccccc3)nc2-c2ccc(Cl)c(O)c2)n1)c1cccc(F)c1 | 33.6 µM | 78.6% | 101% | IC50 [2]: 0.0148 µM
O=S(=O)(NCCCNc1nccc(-c2[nH]c(-c3ccccc3)nc2-c2ccc(F)c(O)c2)n1)c1ccc(O)cc1 | 13.9 µM | 92.8% | 101% | inhibition at 10 µM [5]: 96.4%; IC50 [6]: 0.0963 µM; Ratio IC50 [7]: 12.7; IC50 [2]: 0.00249 µM; inhibition at 1 µM [8]: 85.2%; IC50 [9]: 0.085 µM; Ratio IC50 [10]: 49.8; Ratio IC50 [11]: 53.8
O=S(=O)(NCCCNc1nccc(-c2[nH]c(-c3ccccc3)nc2-c2ccc(F)c(O)c2)n1)c1ccc(C(F)(F)F)cc1 | 2.45 µM | 65.4% | 98.4% | Ratio IC50 [12]: > 4.08; IC50 [13]: > 10 µM
O=S(=O)(NCCCNc1nccc(-c2[nH]c(-c3ccccc3)nc2-c2ccc(Cl)c(O)c2)n1)c1ccc(Cl)cc1 | 61.3 µM | 70.8% | 99.7% | –
O=S(=O)(NCCCNc1nccc(-c2[nH]c(-c3ccccc3)nc2-c2ccc(F)c(O)c2)n1)c1ccc(Br)cc1 | 5.66 µM | 84.8% | 100% | IC50 [2]: 0.0263 µM; IC50 [9]: 0.33 µM
COc1cc(-c2nc(-c3ccccc3)[nH]c2-c2ccnc(NCCCNS(=O)(=O)c3ccc(C(F)(F)F)cc3)n2)ccc1Cl | 1.78 µM | 18.9% | 55.9% | Ratio IC50 [12]: > 5.62; IC50 [13]: > 10 µM
O=S(=O)(NCCCNc1nccc(-c2[nH]c(-c3ccccc3)nc2-c2ccc(Cl)c(O)c2)n1)c1cccc2ccccc12 | 7.72 µM | 51.1% | 96.2% | –
O=S(=O)(NCCCNc1nccc(-c2[nH]c(-c3ccccc3)nc2-c2ccc(F)c(O)c2)n1)c1ccccc1 | 9.58 µM | 87% | 98.4% | IC50 [2]: 0.00562 µM; IC50 [9]: 0.21 µM
O=S(=O)(NCCCNc1nccc(-c2[nH]c(-c3ccccc3)nc2-c2ccc(F)c(O)c2)n1)c1cccc(F)c1 | 7.89 µM | 90.5% | 100% | IC50 [2]: 0.0303 µM; IC50 [9]: 0.14 µM
COc1cc(-c2nc(-c3ccccc3)[nH]c2-c2ccnc(NCCCNS(=O)(=O)c3cccc(F)c3)n2)ccc1F | 0.9 µM | 82.7% | 72.5% | Ratio IC50 [12]: > 11.1; IC50 [13]: > 10 µM
O=S(=O)(NCCCNc1nccc(-c2[nH]c(-c3ccccc3)nc2-c2ccc(F)c(O)c2)n1)c1ccc(F)cc1 | 19.2 µM | 91.4% | 97% | –
COc1cc(-c2nc(-c3ccccc3)[nH]c2-c2ccnc(NCCCNS(=O)(=O)c3cccc4ccccc34)n2)ccc1Cl | 13.5 µM | 27.1% | 90% | –
COc1cc(-c2nc(-c3ccccc3)[nH]c2-c2ccnc(NCCCNS(=O)(=O)c3ccc(C(F)(F)F)cc3)n2)ccc1F | 75.2 µM | 48.6% | 42.4% | –
COc1cc(-c2nc(-c3ccccc3)[nH]c2-c2ccnc(NCCCNS(=O)(=O)c3cccc(F)c3)n2)ccc1Cl | 5.11 µM | 58.3% | 84.9% | –
O=S(=O)(NCCCNc1nccc(-c2[nH]c(-c3ccccc3)nc2-c2ccc(Cl)c(O)c2)n1)c1ccccc1 | 2.63 µM | 82.2% | 99.4% | IC50 [2]: 0.00425 µM; Ratio IC50 [12]: > 3.8; IC50 [13]: > 10 µM
O=S(=O)(NCCNc1cc(-c2[nH]c(-c3ccccc3)nc2-c2cccc(O)c2)ccn1)c1ccc(O)cc1 | – | – | – | IC50 [14]: 0.032 µM
O=S(=O)(NCCCNc1nccc(-c2[nH]c(-c3ccccc3)nc2-c2ccc(Cl)c(O)c2)n1)c1ccc(F)cc1 | 2.3 µM | 85.5% | 97.1% | Ratio IC50 [12]: > 4.35; IC50 [13]: > 10 µM
COc1cc(-c2nc(-c3ccccc3)[nH]c2-c2ccnc(NCCCNS(=O)(=O)c3cccc4ccccc34)n2)ccc1F | 14.9 µM | 44.4% | 81% | –
O=S(=O)(NCCCNc1nccc(-c2[nH]c(-c3ccccc3)nc2-c2ccc(F)c(O)c2)n1)c1ccc(Cl)cc1 | 14.2 µM | 84.9% | 93.9% | –
COc1cc(-c2nc(-c3ccccc3)[nH]c2-c2ccnc(NCCCNS(=O)(=O)c3ccccc3)n2)ccc1F | 4.52 µM | 83.5% | 77.3% | –
O=S(=O)(NCCCNc1nccc(-c2[nH]c(-c3ccccc3)nc2-c2ccc(Cl)c(O)c2)n1)c1ccc(C(F)(F)F)cc1 | 10.1 µM | 54.3% | 99.2% | –
COc1cc(-c2nc(-c3ccccc3)[nH]c2-c2ccnc(NCCCNS(=O)(=O)c3ccccc3)n2)ccc1Cl | 7.47 µM | 58.6% | 80% | –
O=S(=O)(NCCCNc1nccc(-c2[nH]c(-c3ccccc3)nc2-c2ccc(Cl)c(O)c2)n1)c1ccc(O)cc1 | 36.8 µM | 77.6% | 101% | IC50 [2]: 0.00781 µM
Cc1ccc(S(=O)(=O)/C=C/C#N)cc1 | – | – | – | IC50 [6]: 5.18 µM
O=S(=O)(NCCCNc1nccc(-c2[nH]c(-c3ccccc3)nc2-c2ccc(F)c(O)c2)n1)c1cccc2ccccc12 | 3.71 µM | 79.8% | 99.8% | –
